Measured values as given in ChEMBL document CHEMBL4765243, “Discovery of Novel Bromophenol-Thiosemicarbazone Hybrids as Potent Selective Inhibitors of Poly(ADP-ribose) Polymerase-1 (PARP-1) for Use in Cancer” (J Med Chem, 2019).
Active and inactive are the calls of the source. The calls are words filed in the database; no cut-off is given here.

How the values were obtained:
SK-OV-3 [1] = test: animal or person; settings: Mus musculus, SK-OV-3, po, 504 h, read-out: INH
[2] = Subacute toxicity in SPF Kunming mouse assessed as induction of death at 1000 mg/kg, po administered for 14 days and measured on day 14; format: organism-based; settings: in vivo, 336 h, time 14 day
Outline: (§1)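 Twenty SPF Kunming mice (18 - 22 g), half male and half female, randomised into 2 groups of 5 males + 5 females. Treated group dosed orally at 1000 mg/kg once daily for 14 days. Death, clinical signs and body weight monitored. After 14 days: isoflurane anaesthesia, decapitation, tissues collected for H&E histology.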

[3] = Half-life in Sprague-Dawley rat at 10 mg/kg, po by LC/MS/MS analysis; format: ADME, organism-based; settings: in vivo
Outline: (§2)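 Male Sprague-Dawley rats, 4 per group, dosed once orally at 10 mg/kg or intravenously at 2 mg/kg. Blood taken from the saphenous vein for plasma. Drug levels measured by LC-MS-MS, with parameters derived by noncompartmental analysis.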

SK-OV-3 [4] = test: Induction of apoptosis in human SKOV3 cells at 2.5 to 10 uM incubated for 48 hrs by annexin V-FITC/PI based flow cytometric analysis; format: functional, cell-based; settings: dose 2.5-10 µM
Outline: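 SK-OV-3 cells treated 48 h, then harvested, stained with Annexin V/PI and analysed by flow cytometry.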

[5] = Toxicity in Balb/c nude mouse xenografted with human SKOV3 cells assessed as change in body weight at 50 mg/kg, po for 21 days and measured every third day; format: organism-based; settings: in vivo, 504 h, time 21 day
Outline: (§3)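 Female BALB/c nu/nu mice, 6-8 weeks old, kept under SPF conditions. Each received 5×10^6 SK-OV-3 cells s.c. At 80–120 mm3 tumour volume, mice were split into four groups (n=6). […] Caliper measurement every three days; volume = X × (Y2/2).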

Bel-7402 [6] = test: Antiproliferative activity against human Bel-7402 cells assessed as cell growth inhibition at 20 uM incubated for 48 hrs by MTT assay relative to control; format: functional
[7] = Subacute toxicity in SPF Kunming mouse assessed as change in kidney at 1000 mg/kg, po administered for 14 days by H and E staining based microscopic analysis; format: organism-based; settings: in vivo, 336 h, time 14 day
Outline: as §1

[8] = molecular target: T1, Poly [ADP-ribose] polymerase 1 (Homo sapiens, UniProt P09874); test: Inhibition of human recombinant GST-tagged PARP-1 expressed in Escherichia coli assessed as reduction in NAD+-dependent ADP ribosylation incubated for 30 mins in presence and NAD by resazurin dye based fluorescence analysis
SK-OV-3 [9] = test: Induction of ROS generation in human SKOV3 cells assessed as fold increase in ROS level at 10 uM incubated for 48 hrs by DCFH-DA staining based flow cytometry relative to control; format: functional
[10] = MRT in Sprague-Dawley rat at 10 mg/kg, po by LC/MS/MS analysis; format: ADME, organism-based; settings: in vivo
Outline: as §2

[11] = Toxicity in Balb/c nude mouse xenografted with human SKOV3 cells assessed as histological changes in kidney at 25 to 50 mg/kg, po for 21 days by H and E staining based microscopic analysis; format: organism-based; settings: in vivo, 504 h, dose 25-50 mg/kg, time 21 day
Outline: (§4)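 SK-OV-3 xenografts in female BALB/c nude mice were dosed orally at 25 or 50 mg/kg in 0.5% CMC-Na for 21 days. Tumours were then snap-frozen in liquid nitrogen or fixed in 10% neutral-buffered formalin. Analysis used western blotting, H&E and immunohistochemistry on paraffin sections (Ki67, γ-H2AX).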

Bel-7402 [12] = test: Antiproliferative activity against human Bel-7402 cells assessed as cell growth inhibition incubated for 48 hrs by MTT assay; format: functional, cell-based; settings: Bel-7402, 48 h
Outline: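 Cells seeded in 96-well plates and exposed to compounds for 48 h; viability read by MTT. Each experiment repeated three times. SK-OV-3 grown in McCOY's 5A, Bel-7402 and HL-7702 in RPMI-1640, HepG2 in DMEM, Caco-2 in MEM.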

SK-OV-3 [13] = test: Induction of autophagy in human SKOV3 cells assessed as increase in Atg-14 protein level at 10 uM incubated for 48 hrs by western blot analysis; format: functional, cell-based
Outline: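 SK-OV-3 cells seeded in 6-well plates, treated 48 h. Protein lysates separated on 8-15 % SDS-PAGE and transferred to PVDF. Membranes blocked in 5 % nonfat milk, probed with primary antibody overnight at 4 °C, then secondary antibody 1 h at room temperature. Bands detected by enhanced chemiluminescence.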

[14] = molecular target: T1, Poly [ADP-ribose] polymerase 1; settings: dose 100.0 nM, time 30.0 min
SK-OV-3 [15] = test: Antitumor activity against human SKOV3 cells xenografted in Balb/c nude mouse assessed as increase in gamma-H2AX protein expression in tumor at 25 to 50 mg/kg, po for 21 days by western blot analysis; format: functional, organism-based; settings: dose 25-50 mg/kg, time 21.0 day
Outline: as §4

[16] = Cmax in Sprague-Dawley rat at 2 mg/kg, iv by LC/MS/MS analysis; format: ADME, organism-based; design: route intravenous, dose 2 mg/kg; settings: in vivo
Outline: as §2

SK-OV-3 [17] = test: Antitumor activity against human SKOV3 cells xenografted in Balb/c nude mouse assessed as tumor growth inhibition administered orally for 21 days and measured every third day; format: functional, cell-based; settings: dose 25-50 mg/kg, time 21.0 day
Outline: as §3

[18] = Cmax in Sprague-Dawley rat at 10 mg/kg, po by LC/MS/MS analysis; format: ADME, organism-based; design: route oral, dose 10 mg/kg; settings: in vivo
Outline: as §2

[19] = Subacute toxicity in SPF Kunming mouse assessed as change in liver at 1000 mg/kg, po administered for 14 days by H and E staining based microscopic analysis; format: organism-based; settings: in vivo, 336 h, time 14 day
Outline: as §1

[20] = Volume of distribution at steady state in Sprague-Dawley rat at 2 mg/kg, iv by LC/MS/MS analysis; format: ADME, organism-based; settings: in vivo, read-out: Vdss
Outline: as §2

[21] = molecular target: T1, Poly [ADP-ribose] polymerase 1; test: Inhibition of PARP-1 in human SKOV3 cells assessed as decrease in MCM5 protein expression level at 2.5 to 10 uM incubated for 48 hrs by western blot analysis; format: cell-based; settings: SK-OV-3, dose 2.5-10 µM
Outline: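 SK-OV-3 cells were grown in McCOY's 5A, seeded in 6-well plates and treated for 48 h. Lysate proteins were separated by 8-15 % SDS-PAGE and transferred to PVDF membranes. Membranes were blocked in 5 % nonfat milk, probed with primary antibody overnight at 4 °C and with HRP secondary antibody for 1 h at room temperature, then detected by enhanced chemiluminescence. Images are representative of 3 independent experiments.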

[22] = molecular target: T1, Poly [ADP-ribose] polymerase 1; test: Inhibition of PARP-1 in human SKOV3 cells assessed as inhibition of H2O2-induced poly-ADP ribose formation preincubated for 4 hrs followed by H2O2 addition and incubated overnight by Alexa Fluor 488 staining based confocal microscopic analysis; format: cell-based; settings: SK-OV-3, in the assay text read “incubated for 5 mins” for “incubated overnight”
Outline: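 SK-OV-3 cells were seeded in 96-well plates and grown for 24 h, exposed to compound for 4 h, then to 10 mM H2O2 for 5 min. Cells were fixed and incubated with anti-PAR primary antibody overnight at 4 °C, then with Alexa Fluor 488 secondary antibody. Nuclei were stained with 1 % DAPI and imaged by confocal microscopy.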

SK-OV-3 [23] = test: Induction of apoptosis in human SKOV3 cells assessed as decrease in Bcl-2 expression at 2.5 to 10 uM incubated for 48 hrs by western blot analysis; format: functional, cell-based; settings: dose 2.5-10 µM

T1 sequence (P09874 whole entry): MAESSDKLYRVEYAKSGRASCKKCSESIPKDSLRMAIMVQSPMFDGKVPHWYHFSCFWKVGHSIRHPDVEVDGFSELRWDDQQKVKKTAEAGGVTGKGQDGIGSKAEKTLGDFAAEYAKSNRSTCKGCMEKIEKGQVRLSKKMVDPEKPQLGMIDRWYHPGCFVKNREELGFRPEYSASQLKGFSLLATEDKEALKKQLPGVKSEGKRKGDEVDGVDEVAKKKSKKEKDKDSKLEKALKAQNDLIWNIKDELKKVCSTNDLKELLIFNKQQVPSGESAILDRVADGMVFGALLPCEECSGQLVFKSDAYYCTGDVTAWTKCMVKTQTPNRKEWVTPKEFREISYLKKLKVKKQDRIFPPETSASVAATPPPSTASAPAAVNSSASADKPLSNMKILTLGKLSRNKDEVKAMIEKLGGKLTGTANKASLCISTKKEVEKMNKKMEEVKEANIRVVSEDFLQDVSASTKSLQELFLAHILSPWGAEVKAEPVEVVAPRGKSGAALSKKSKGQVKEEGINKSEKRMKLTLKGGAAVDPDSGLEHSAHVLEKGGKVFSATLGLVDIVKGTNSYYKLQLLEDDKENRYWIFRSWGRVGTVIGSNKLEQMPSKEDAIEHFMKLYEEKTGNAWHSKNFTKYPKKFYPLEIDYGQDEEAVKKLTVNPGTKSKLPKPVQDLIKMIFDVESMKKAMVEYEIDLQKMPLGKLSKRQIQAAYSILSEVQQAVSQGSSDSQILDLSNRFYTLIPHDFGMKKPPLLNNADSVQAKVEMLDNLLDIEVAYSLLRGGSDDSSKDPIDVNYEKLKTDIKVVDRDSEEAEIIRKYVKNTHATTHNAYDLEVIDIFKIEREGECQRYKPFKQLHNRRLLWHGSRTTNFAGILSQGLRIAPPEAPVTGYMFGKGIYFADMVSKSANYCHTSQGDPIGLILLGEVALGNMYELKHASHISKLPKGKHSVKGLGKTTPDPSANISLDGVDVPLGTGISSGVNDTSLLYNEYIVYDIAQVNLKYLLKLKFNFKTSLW

For `COc1cc(/C=N/NC(N)=S)c(Br)c(Br)c1OC`, the inhibition in vivo at 25 mg/kg (SK-OV-3 [1]) was 70%, the Activity [2] was “Non-Toxic” and the half-life [3] was 2.6 h. The Activity (SK-OV-3 [4]) was “Active”, the Activity [5] was “Non-Toxic” and the inhibition at 20 µM (Bel-7402 [6]) was 63.5%. The Activity [7] was “Non-Toxic”, the IC50 [8] was 0.0295 µM and the “fold change (FC)” value (SK-OV-3 [9]) was 3.04. The MRT [10] was 3.76 h, the Activity [11] was “Non-Toxic” and the IC50 (Bel-7402 [12]) was 5.45 µM. The Activity (SK-OV-3 [13]) was “Active”, the inhibition [14] was 84.6% and the Activity (SK-OV-3 [15]) was “Active”. For the same compound, the Cmax [16] was 1250 nM, the inhibition (SK-OV-3 [17]) was “Dose-dependent effect” and the Cmax [18] was 19.9 nM. The Activity [19] was “Non-Toxic”, the Vd [20] was 6.1 L/kg and the inhibition [21] was “Active”. For the same compound, the inhibition [22] was “Active” and the Activity (SK-OV-3 [23]) was “Active”.
